T cruzi inh = blocks replication of Trypanosoma cruzi. T. cruzi beta-gal in NIH3T3, luminescence, 90 h. inhibition, % (concentration not given with the values). hit rate 1.4% among 300,000;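 active = mean inhibition across valid replicates above about 55%, limit read from the data; inconclusive = mean below that limit but half or more replicates reach it; inactive = mean below it, under half of replicates reach it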;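 note: signal also drops with host cell toxicity which is not excluded here; 0% = plate median of DMSO wells and 100% = zero luminescence signal; higher percent means less beta-gal luminescence so fewer parasites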
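Material: NIH/3T3 host cells with β-galactosidase reporter T. cruzi; Input: 5,000 host fibroblasts per well; Medium: DMEM, 2% fetal bovine serum; Compound: 50 nL DMSO compound solution per well; Schedule: 3 h host attachment, then at least 90 h co-culture; Detection: luminescent β-galactosidase signal after 60 min lysis.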
Calb FLC = C. albicans growth modulation with fluconazole; C. albicans CaCi-2 + fluconazole, Alamar Blue growth, 48 h; growth inhibition, % (test concentration not listed); hit rate 0.57% among 300,000; AID 1979;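 active = growth inhibition above about 58% in most replicates, limit read from the data, passing the limit was not always enough; inconclusive = exactly half the replicates above a set limit; inactive = most replicates below a set limit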;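 note: all wells also contain fluconazole at 8 µg/ml as a sub-toxic cotreatment; 0% = median of DMSO wells and 100% = median of geldanamycin control wells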
L major viab = reduces viability of Leishmania major promastigotes; resazurin fluorescence viability; inhibition, % at 10 µM; hit rate 9% among 200,000; AID 1063; in the data active = inhibition above about 50%;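 note: promastigotes grown with compound for 44 hours at 28 °C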
PolyA inh = blocks polyadenylation in yeast reporter cells; S. cerevisiae SKY197-pL101 polyadenylation reporter, beta-gal luminescence; efflux-impaired pdr1/pdr3 knockout yeast; score 100 = 6 SD above DMSO; hit rate 0.02% among 300,000; activity score, % at 12 µM;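 active = lowest replicate activity score at least 50, where 100 means six control SD above control mean; inconclusive = lowest score under 50 but half or more replicates reach 50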;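 note: yeast exposed to compound for 9 h at 30 °C; higher score means more reporter readthrough which indicates perturbed polyadenylation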
NLRP3 yeast inh = NALP3 inhibition in yeast; hit rate 0.39% among 330,000; Yeast reconstituted NLRP3/ASC/caspase-1, beta-gal luminescence, 24 h; AID 2825; inhibition, % at 10 µM;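 active = inhibition of 50% or more; inactive = inhibition below 50%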;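 note: plate controls were induced DMSO wells for no effect and uninduced yeast grown without galactose for full effect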
NALP1 inh = NALP1 inhibition; inhibition, % at 10 µM; hit rate 0.61% among 280,000; AID 2071; S. cerevisiae NALP1/ASC/caspase-1 growth, X-gal OD620, 72 h; in the data active = inhibition mostly above about 24%, no sharp cut-off; inactive = mostly below about 32%
Numbers without * were called inactive; ? = inconclusive; · = no result shown. Only a selection was taken, and hits are over-represented in it overall.

SMILES	T cruzi inh	Calb FLC	L major viab	PolyA inh	NLRP3 yeast inh	NALP1 inh
Cc1cccc(-n2cc(-c3ccccc3)c3c(=O)[nH]cnc32)c1	-7	-1	18	-25	-43	18
COc1ccc(CN(Cc2cccnc2)S(=O)(=O)c2ccc(-n3cnnn3)c(C)c2)cc1OC	78*	22	87*	-1	-2	-1
COc1ccc(NC(=O)C2CCCN(C(=O)c3ccc(Cl)cc3)C2)cc1S(=O)(=O)N(C)C (configuration not stated)	·	·	·	·	2	·
CC(C)Cc1nnc(NC(=O)CCC(=O)NC2CCCc3ccccc32)s1 (configuration not stated)	-8	13	96*	-3	5	-3
CCC(Oc1ccc2c(c1)C(=O)CC(C)(C)O2)C(=O)NCCN1CCCCCC1 (configuration not stated)	-16	-1	0	-17	11	29
c1ccc(Nc2cccc3c(Nc4ccccc4)cccc23)cc1	56*	6	·	5	7	·
Cc1[nH]c2ccccc2c1C(c1ccncc1)N1CCN(c2ccccc2F)CC1 (configuration not stated)	14	2	51*	29	5	35
O=C(NCCc1c[nH]c2ccccc12)c1cc([N+](=O)[O-])cc([N+](=O)[O-])c1	69*	-11	·	1	20	1
COc1cc(OC)cc(C(=O)NCC2CCCN(Cc3ccc(SC)cc3)C2)c1 (configuration not stated)	37	-5	·	-17	11	1
CC1(C)CC(=O)C(C2C3=C(CC(C)(C)CC3=O)Oc3c(Br)cc(Br)cc32)=C(O)C1 (configuration not stated)	1	9	·	-25	6	-25
O=C(Nc1cccc(F)c1)NC1CC2CCCC(C1)N2C1CC1 (configuration not stated)	-6	-4	16	-1	12	7
Cc1ccc(CNC(=O)C2CCN(S(=O)(=O)c3c(C)noc3C)CC2)cc1	14	9	99*	3	7	10
CCN(CC)S(=O)(=O)c1ccc(C)c(NC(=S)N2CCN(C/C=C/c3ccccc3)CC2)c1	36	-23	60*	3	39	3
COc1cc(-c2nc(C(=O)NC3CCN(Cc4ccccc4)CC3)cc3c2[nH]c2ccccc23)cc(OC)c1OC	77*	-1	·	6	2	19
CC(C)(C)c1ccc(/C=C(\c2nc3ccccc3[nH]2)S(=O)(=O)c2ccccc2)cc1	56*	-2	·	-2	27	·
Cc1ccc(C2C3=C(CC(C)(C)CC3=O)N=C3c4ccccc4C(=O)C32)cc1 (configuration not stated)	31	85*	99*	7	9	-21
Cc1ccc2nc(/C(C#N)=C\c3cc(C)n(-c4cccc([N+](=O)[O-])c4)c3C)[nH]c2c1	?	23	85*	5	7	-4
CCN1CCCc2cc(CN(CCN3CCOCC3)C(=S)Nc3cccc(C)c3)ccc21	61*	0	4	0	11	16
CCNC(=O)CSc1ncnc2sccc12	6	7	5	0	13	6
O=C(Nc1ccc([N+](=O)[O-])cc1Br)c1cccnc1	3	12	54*	2	4	7
CCCc1[nH]nc2c1C(c1cn[nH]c1-c1ccc(F)cc1)C(C#N)=C(N)O2 (configuration not stated)	-18	-2	73*	20	-11	2
Cc1ccc(/C=C/C(=O)c2ccccc2)cc1	-4	-1	18	1	13	-11
Cc1cc(=O)n(Cc2ccccc2)c(O)c1C#N	-16	9	·	8	4	30
COc1ccc2nc(NC(=O)c3cc(S(=O)(=O)N4CCOCC4)ccc3C)sc2c1	13	4	56*	5	11	-13
CCn1c(Cc2ccccc2)nnc1SC(C)C(=O)NC1CC1 (configuration not stated)	-7	1	·	-9	2	·
SMILES	T cruzi inh	Calb FLC	L major viab	PolyA inh	NLRP3 yeast inh	NALP1 inh
Cc1nnc(NC(=O)CCC(=O)NC2CCCCCCC2)s1	-7	-20	·	0	6	-2
O=C(Oc1cccc2cccnc12)c1cccc([N+](=O)[O-])c1	-14	-3	34	-18	-3	-9
CC(C)C(c1nnnn1Cc1ccccc1)N(Cc1ccco1)Cc1cccs1 (configuration not stated)	48	12	21	4	23	-6
Cc1cccc(C(=O)Nc2cccc(C(=O)N/N=C/c3ccncc3)c2)c1	-2	5	33	2	14	5
OCCCCNCc1ccc(OCc2ccccc2)cc1	3	6	90*	12	11	28
N#C/C(=C\c1ccccc1)c1nc2ncccc2[nH]1	-2	9	66*	12	41	2
C/C(=N\O)c1ccc2c3ccccc3n(C)c2c1	17	-1	5	-31	19	-16
Cc1ccc(-c2nc(C(=O)NCC3CCCO3)cc3c2[nH]c2ccccc23)cc1 (configuration not stated)	53	0	·	4	-3	6
CCn1c(Cc2ccccc2)nnc1SCc1ccc([N+](=O)[O-])cc1	-3	-7	-3	9	-9	39
Cc1cccc(-c2nnc(SCC(=O)NC3CC3)n2C)c1	-2	17	·	4	11	28*
COc1ccccc1NC(=O)C(C)Sc1nnc2ccccn12 (configuration not stated)	·	·	·	·	-2	·
COc1ccc(-c2cc(C3CCN(c4ccc(C(C)=O)cc4[N+](=O)[O-])CC3)[nH]n2)cc1	63*	-7	35	-3	27	6
COc1ccc(CN(C)CC(=O)Nc2cc3oc4ccccc4c3cc2OC)c(OC)c1	37	6	97*	19	25	34
c1ccc(-c2cn(-c3ccccc3)c3ncnc(N4CCCCC4)c23)cc1	-2	-6	29	-1	5	0
O=S(=O)(Cc1ccccc1)N1CCN(Cc2ccc3c(c2)OCO3)CC1	-3	-50	92*	-6	20	·
NC(=O)c1sc2nc3c(cc2c1N)CCC3	16	-3	-5	1	6	-3
O=C(Nc1c2c(nn1-c1ccccc1)CS(=O)(=O)C2)c1ccccc1C(F)(F)F	?	-3	·	-13	-6	10
CC(C)(c1ccccc1)c1ccc(OCCCNCCO)cc1	-10	·	100*	9	26	10
Cc1cccc(C)c1N(CC(=O)Nc1cccc(N(C)S(C)(=O)=O)c1)S(C)(=O)=O	-7	-3	98*	2	13	27
CC(C)(C)n1nnnc1C(c1cccs1)N1CCN(c2ccccc2)CC1 (configuration not stated)	-7	?	6	-17	6	27
COc1ccc(C(=O)Nc2ccc(C)cc2C(=O)c2ccccc2)cc1	11	-6	99*	0	25	38
Cc1ccc(CCNC(=O)CN2C(=O)COc3ccc(S(=O)(=O)N4CCOCC4)cc32)cc1	49	-5	·	-5	8	18
CCOC(=O)c1ccc(N2C(=O)c3n[nH]c(C)c3C2c2cccnc2)cc1 (configuration not stated)	7	-8	42	9	2	1
O=[N+]([O-])c1cccc(/C=C/c2ccc3cccc(O)c3n2)c1	25	-2	·	-3	12	-3
CCOC(=O)C1CCCN(CCC(=O)Nc2ccccc2)C1 (configuration not stated)	-11	-8	-3	-1	2	8
Cc1ccc2c(C)nc(N/C(N)=N/S(=O)(=O)c3ccc([N+](=O)[O-])cc3)nc2c1	55*	-8	88*	-21	41	32

Screens deposited in PubChem by several laboratories.
